Experimental findings from ChEMBL document CHEMBL1287659, “Phenylmethylene hydantoins as prostate cancer invasion and migration inhibitors. CoMFA approach and QSAR analysis” (Eur J Med Chem, 2010) are described below.

For experiment [1], the system named is PC-3. The experiment in a line: Antimetastatic activity against human PC3 cells after 24 hrs by wound-healing assay. The experiment is classed as functional, cell-based. To be noted: for IC50: PC-3, 24 h. In short, it runs like this:
(§1)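 Scratch wound in PC-3 monolayer. Compounds dissolved in DMSO, added in triplicate, DMSO as vehicle control. Incubation 24 h, serum-starved. Cells then fixed and Diff-Quick stained. Cells migrated into the wound counted in three or more random fields at 400×, mean ± SEM per field. IC50 by nonlinear regression of log concentration versus cells/well.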

The subject of experiment [2] is PC-3. The experiment in a line: Antimetastatic activity against human PC3 cells at 100 uM after 24 hrs by wound-healing assay. The note with it: PC-3, 24 h. The format is functional. In short, it runs like this:
as §1

The subject of experiment [3] is PC-3. In words: Antiinvasive activity against human PC3 cells at 50 uM by cultrex cell invasion assay. The format is functional, cell-based. In short, it runs like this:
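Basement membrane extract coated upper chambers (4 h, 37 °C, 5% CO2) seeded with 50,000 PC-3 cells in serum-free RPMI plus compound at 50 µM. Lower chamber: RPMI, 10% FBS, fibronectin and N-formyl-met-leu-phe (10 nM) as chemoattractants. Migration 24 h at 37 °C. Invaded cells loaded with calcein-AM, fluorescence at 485/520 nm, counts from standard curve; n = 3, SD.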

Experiment [4] concerns PC-3. In words: Antimetastatic activity against human PC3 cells at 50 uM after 24 hrs by wound-healing assay. The experiment is classed as functional. To be noted: PC-3, 24 h. The method, boiled down: as §1
The test system of experiment [5] is PC-3. The experiment in a line: Ratio of compound IC50 to 5-(4-(ethylthio)benzylidene)imidazolidine-2,4-dione IC50 for human PC3 cells at 100 uM after 24 hrs by wound-healing assay. The experiment is classed as functional.
In experiment [6] the test system is PC-3. The experiment in a line: Cytotoxicity against human PC3 cells up to 200 uM after 72 hrs by MTT assay. The format is functional, cell-based. In short, it runs like this: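 PC-3 cells seeded at 8 × 10³ per well, attached 24 h. Switched to serum-free RPMI with compound at up to 200 µM, 72 h at 37 °C, 5% CO2. MTT added for 4 h, then solubilization/stop solution. Absorbance read at 570 nm; cells/well from a hemocytometer-based standard curve.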
Background: Formazan colour is commonly taken as a measure of viable cells.

The source made the active and inactive calls. The calls are words filed in the database; no cut-off is given here.

For the compound `O=C1NC(=O)/C(=C/c2ccncc2)N1`, the IC50 in experiment [1] (read-out: pIC50 (converted)) was 178 µM.
As to `CCOc1cc(/C=C2\NC(=O)NC2=O)cc(Br)c1OCC`, the inhibition (as a rule, the share of the control response that was lost under treatment) at 100 µM in experiment [2] amounted to 77.5%. In addition, the outcome in experiment [3] was Active. Further, the values for the IC50 in experiment [1] (read-out: IC50) and in experiment [1] (read-out: pIC50 (converted)) were 35.7 µM and 35.6 µM, respectively.
Take `CCCOc1cc(OC)c(/C=C2\NC(=O)NC2=O)c(OC)c1Cl`: in experiment [2], the inhibition at 100 µM is 19%. The IC50 in experiment [1] (read-out: IC50) and in experiment [1] (read-out: pIC50 (converted)) was 187 µM throughout.
In turn, `COc1cc(/C=C2\NC(=O)NC2=O)ccc1OCC(=O)N1CCCC1` displayed an inhibition at 100 µM in experiment [2] of 36.3%. Besides, the IC50 was 86 µM in experiment [1] (read-out: IC50) and 85.9 µM in experiment [1] (read-out: pIC50 (converted)).
Take `O=C1NC(=O)/C(=C/c2cnc[nH]2)N1`: in experiment [1] (read-out: pIC50 (converted)), the IC50 is 54.2 µM.
In turn, `CCCOc1ccc(/C=C2\NC(=O)NC2=O)c(OC)c1` returned an inhibition at 100 µM in experiment [2] of 23%. The IC50 in experiment [1] (read-out: IC50) and in experiment [1] (read-out: pIC50 (converted)) was 110 µM throughout.
For the compound `O=C1NC(=O)/C(=C/c2c[nH]c3ncccc23)N1`, in experiment [1] (read-out: pIC50 (converted)), the IC50 was 49.7 µM.
Turning to `CCSc1ccc(/C=C2\NC(=O)NC2=O)cc1`, the result in experiment [3] was Active. The inhibition at 50 µM in experiment [4] was determined as 42.9%. Further, the IC50 in experiment [1] (read-out: IC50) and in experiment [1] (read-out: pIC50 (converted)) was 42.9 µM in each case.
Take `O=C1NC(=O)/C(=C/c2ccc(O)cc2)N1` [4-HYDROXYPHENYLMETHYLENE HYDANTOIN]: testing at 100 µM in experiment [2] gave an inhibition of 34%. Moreover, the IC50 in experiment [1] (read-out: IC50) and in experiment [1] (read-out: pIC50 (converted)) was 128 µM in each case.
In experiment [2], `C#CCOc1c(Cl)cc(/C=C2\NC(=O)NC2=O)cc1OC` registered an inhibition at 100 µM of 88.8%. In addition, the result in experiment [3] was Active. In addition, the IC50 in experiment [1] (read-out: IC50) and in experiment [1] (read-out: pIC50 (converted)) was 21.8 µM each time.
As to `COc1c(/C=C2\NC(=O)NC2=O)ccc(OC(C)(C)C)c1Cl`, 100 µM produced 39% inhibition in experiment [2]. Moreover, the IC50 in experiment [1] (read-out: IC50) and in experiment [1] (read-out: pIC50 (converted)) was 91 µM in each case.
As to `O=C1NC(=O)/C(=C/c2cccc(-c3cccs3)n2)N1`, the outcome in experiment [3] was Active. In experiment [1] (read-out: pIC50 (converted)), the IC50 was 32.4 µM.
Consider `O=C1NC(=O)/C(=C/c2cc(I)c[nH]2)N1`, for which the IC50 in experiment [1] (read-out: pIC50 (converted)) was 199 µM.
Compound `CC(C)CCOc1ccc(/C=C2\NC(=O)NC2=O)cc1` showed an inhibition at 100 µM in experiment [2] of 66.7%. The IC50 in experiment [1] (read-out: IC50) was 46.1 µM; in experiment [1] (read-out: pIC50 (converted)) it was 46 µM.
Regarding `O=C1NC(=O)/C(=C/c2cccc3c2OCO3)N1`, the IC50 in experiment [1] (read-out: pIC50 (converted)) was 155 µM.
The same measure, in the same setting: with `O=C1NC(=O)/C(=C/c2cc(O)c[nH]2)N1` the figure was 99.1 µM.
Take `O=C1NC(=O)/C(=C/c2ccc(N3CCCC3)cc2)N1`: 100 µM produced 75.9% inhibition in experiment [2]. In addition, the result in experiment [3] was Active. In addition, the IC50 was 48.7 µM in experiment [1] (read-out: IC50) and 48.6 µM in experiment [1] (read-out: pIC50 (converted)).
Regarding `COc1cccc(/C=C2\NC(=O)NC2=O)n1`, the IC50 in experiment [1] (read-out: pIC50 (converted)) is 59.8 µM.
In experiment [2], `CC(C)(C)Oc1ccc(/C=C2\NC(=O)NC2=O)cc1` yielded an inhibition at 100 µM of 52.7%. For the same compound, the IC50 in experiment [1] (read-out: IC50) was 60.8 µM; in experiment [1] (read-out: pIC50 (converted)), 60.7 µM.
In the case of `O=C1NC(=O)/C(=C/c2ccc(OCc3ccc(F)cc3)cc2)N1`, in experiment [2], the inhibition at 100 µM worked out at 76.3%. Moreover, the result in experiment [3] was Active. Besides, the IC50 in experiment [1] (read-out: IC50) and in experiment [1] (read-out: pIC50 (converted)) was 23.8 µM in each case.
`CCCOc1ccc(/C=C2\NC(=O)NC2=O)c(OCCC)c1` registered an inhibition at 100 µM in experiment [2] of 68.4%. For the same compound, the IC50 in experiment [1] (read-out: IC50) and in experiment [1] (read-out: pIC50 (converted)) was 77.1 µM in each case.
In turn, `COc1cc(/C=C2\NC(=O)NC2=O)ccc1OCC(=O)N1CCOCC1` displayed an inhibition at 100 µM in experiment [2] of 33.2%. The IC50 in experiment [1] (read-out: IC50) and in experiment [1] (read-out: pIC50 (converted)) was 94 µM throughout.
`COc1cc(/C=C2\NC(=O)NC2=O)ccc1OCC(=O)c1ccccc1`: 100 µM produced 91.8% inhibition in experiment [2]. Further, the result in experiment [3] was Active. Besides, the IC50 in experiment [1] (read-out: IC50) and in experiment [1] (read-out: pIC50 (converted)) was 19.7 µM each time.
Turning to `CSc1ccc(/C=C2\NC(=O)NC2=O)cc1`, at 100 µM the inhibition in experiment [2] was 80.9%. For the same compound, the result in experiment [3] was Active. For the same compound, the IC50 in experiment [1] (read-out: IC50) and in experiment [1] (read-out: pIC50 (converted)) was 44.7 µM each time.
As for `Cc1nc[nH]c1/C=C1\NC(=O)NC1=O`, the IC50 in experiment [1] (read-out: pIC50 (converted)) was 95.1 µM.
Same read-out and setting: with `O=C1NC(=O)/C(=C/c2cccc3c2NCC3)N1` the figure was 86.5 µM.
`CCCOc1c(Br)cc(/C=C2\NC(=O)NC2=O)cc1OC` came in with an inhibition at 100 µM in experiment [2] of 97.4%. In addition, in experiment [3], the outcome was Active. Further, the “Ratio IC50” value in experiment [5] amounted to 5. For the same compound, the Activity result in experiment [1] was “Dose-dependent effect”. Further, the figures for the IC50 in experiment [1] (read-out: IC50) and in experiment [1] (read-out: pIC50 (converted)) were 8.1 µM and 8.09 µM, respectively. In experiment [6], the outcome was inactive.
`O=C1NC(=O)/C(=C/c2ccc(O)cn2)N1`: the IC50 in experiment [1] (read-out: pIC50 (converted)) was 81.8 µM.
